# SENP1 inh = blocks the human SENP1 SUMO protease catalytic domain; inhibition, % at 10 µM; recombinant SENP1 catalytic domain, CyPet-SUMO1-YPet FRET cleavage; Q9P0U3; 360,000 compounds, 0.21% hits; AID 624204;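 active = inhibition at least 30% at 10 µM, raw YFP signal under a set limit, fluorescence ratio 0.5 to 1.5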
#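 Material – human SENP1 catalytic domain · Input – SENP1 enzyme, 20 pM final · Compound dosing – single concentration of 10 µM compound, 0.5% DMSO final · Timing – enzyme reaction for 50 min at room temperature, dark · Measured by – FRET fluorescence in CFP and YFP emission channels · Control set – no-enzyme wells low, DMSO-plus-enzyme wells high control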
# MT1-MMP act inh = inhibitors of human MT1-MMP activation; P50281; HT1080 RFP-PRO-GFP cells, GFP/RFP ratio fluorescence, overnight; percent of plate control window, DMSO zero; GFP/RFP ratio change, % at 20 µM; 360,000 compounds, 0.061% hits;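 active = GFP/RFP ratio change of at least 30% with cell ATP level not reduced by more than half and red fluorescence within 50% of control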
#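 Assay system – RFP-PRO-GFP reporter HT1080 cells · Compound dosing – single dose of 20 µM compound, 1% DMSO final · Incubation – overnight compound exposure at 37 °C · Measure – GFP/RFP fluorescence ratio · Benchmarks – DMSO wells and RFP-L50D-GFP cells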
# CendR NRP1 mod = NRP-1/CendR interaction modulation. 360,000 compounds, 0.85% hits. inhibition, % at 25 µM. FAM-RPARPAR peptide binding to NRP-1, fluorescence polarization. O14786. AID 602438;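 active = inhibition or corrected inhibition above about 18%, plus a signal ratio from 0.5 to 1.5, limit read from the data, passing the limit was not always enough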
# MIN6 prolif = MIN6 beta-cell proliferation induction; MIN6 cells proliferation, ATPlite luminescence, 48 h; cells starved in 0.2% serum; 100% = growth in 10% serum; proliferation, % at 10 µM; 330,000 compounds, 0.29% hits; AID 2380;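 active = compounds whose signal lies at least 3.5 SD above the mean of all wells on their plate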
# DAGLB inhibitor = diacylglycerol lipase beta (human) inhibition. Q8NCG7. HEK293T DAGLB membrane lysate, EnzChek fluorogenic substrate. inhibition, % at 5.17 µM. 340,000 compounds, 0.059% hits; in the data active = inhibition above about 34%
# Myeloid diff 2 = myeloid differentiation induction | ER-HoxA9 myeloid progenitors, lysozyme-GFP differentiation, flow cytometry | calls only at 10 µM | 360,000 compounds, 1% hits | AID 624256;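 active = normalized GFP-positive differentiation at or above the plate's own cutoff, the solvent-only control mean plus 3 SD; inconclusive = no clear call, values can overlap the other calls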;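 note: cells exposed to compound for four days before flow analysis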
# Myeloid diff = compounds promoting myeloid differentiation | calls only | 2,300 compounds, 2% hits | shares compounds with Myeloid diff 2 | ER-HoxA9 myeloid progenitors, GFP/Mac1 double-positive flow;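 active = share of green or green-and-red cells above 9 and 9% in run 1 or 4 and 3% in run 2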
# GFP autofluor = counter-screen for myeloid differentiation promoters: compound fluorescence. shares compounds with Myeloid diff 2. ER-HoxA9 myeloid progenitors, no estrogen, GFP autofluorescence flow cytometry; vehicle wells 0%, positive control 100%. fluorescence response, % (no concentration beside the values). 2,300 compounds, 7.4% hits;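 active = over 5% cells positive for green fluorescent reporter, or over 2% positive for both it and APC stain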
# A number is an active result; n = inactive; u = inconclusive; x = not tested or not shown; + = active, no number. A selection: hits, their analogues and other compounds. The true share with any hit is near 2.4%.
SMILES,SENP1 inh,MT1-MMP act inh,CendR NRP1 mod,MIN6 prolif,DAGLB inhibitor,Myeloid diff 2,Myeloid diff,GFP autofluor
COc1cccc(NC(=S)N(CCc2nc3cc(C)c(C)cc3[nH]2)Cc2cccnc2)c1,n,n,n,n,n,n,x,x
Cc1ccc(C(=O)OCC(=O)c2c[nH]c3ccccc23)cc1NC(=O)c1ccco1,n,n,n,n,n,n,n,n
C=CCNC(=O)c1cc(Cl)cc(Cl)c1,n,n,n,n,n,n,x,x
Cc1ccc(Oc2ccc(Cl)cc2NC(=O)c2cnccn2)cc1,n,n,n,n,n,+,n,n
Cn1c(=O)c2cc(NC(=O)CCc3ccc(O)cc3)ccc2n1Cc1cccc(C(F)(F)F)c1,n,n,n,x,x,+,n,n
CC(=O)Nc1ccc(-c2ccnc3c2CC(C(=O)Nc2cccc(N(C)C)c2)O3)cc1 (stereo unspecified),n,n,n,x,x,+,n,n
COc1ccc(C(=O)NC(NC(=S)Nc2ccc(S(N)(=O)=O)cc2)C(Cl)(Cl)Cl)cc1 (stereo unspecified),n,n,n,n,n,n,x,x
COc1ccccc1OCc1ccc(C(=O)NN)cc1,n,n,n,n,n,n,n,n
O=C(Nc1ccc(C(=O)N2CCN(c3ccc(F)cc3)CC2)cc1)C1=CSCCO1,n,n,n,n,n,n,x,x
Cc1ccc(S(=O)(=O)Nc2ccc(Cl)cc2)cc1NC(=O)c1cc2c(s1)CCCC2,n,n,n,n,n,n,x,x
CC(C)CNC(=O)c1ccccc1-c1ccccc1C(=O)O,n,n,n,n,n,n,n,n
Cc1ccc(-c2csc3nc[nH]c(=O)c23)cc1,n,n,n,n,n,n,x,x
O/C=c1\ccc2cccc3nc(C(F)(F)F)nc1c23,n,n,n,n,n,n,n,n
O=C(Nc1ccc(N2CCN(C(=O)c3ccccc3F)CC2)cc1)c1cncc(Br)c1,n,n,n,n,n,n,x,x
Cc1cccc(OCCOC(=O)c2c(-c3ccccc3)noc2C)c1,n,n,n,n,n,+,n,n
Cc1cccc(OCCC(=O)N(C)CC(=O)Nc2cccc3ccccc23)c1,n,n,n,n,n,n,x,x
Cc1cc2c3c(c1C)C1(C(=O)N3C(C)(C)CC2C)C(C#N)=C(N)Oc2n[nH]c(C)c21 (stereo unspecified),n,n,n,n,n,+,n,n
N#Cc1nc(-c2ccco2)oc1NCc1ccco1,n,n,n,n,n,n,x,x
O=C(Nc1ccccc1Oc1ccccc1)c1cnccn1,n,n,n,n,n,n,x,x
CCOc1ccc(NC(=O)CN2CCc3ccccc3C2)cc1,n,n,n,n,n,n,x,x
CCc1ccc(NC(=O)CSCc2ccc(C(=O)O)cc2)cc1,n,n,n,n,n,n,n,n
Cc1cc(C)cc(OCC(=O)OCC(=O)Nc2cc(S(=O)(=O)N3CCOCC3)ccc2Cl)c1,n,n,n,n,n,n,x,x
CN(C)CCC(=O)NCC1OCCc2ccccc21 (stereo unspecified),n,n,n,n,n,n,x,x
Cc1nn(C)c(Sc2ccccc2N)c1[N+](=O)[O-],n,n,n,n,n,n,n,n
CCN(CC)CCOC(=O)c1ccc(N/C=C(/C#N)c2nc(-c3ccc(OC)c(OC)c3)cs2)cc1,n,n,n,n,n,n,n,n
SMILES,SENP1 inh,MT1-MMP act inh,CendR NRP1 mod,MIN6 prolif,DAGLB inhibitor,Myeloid diff 2,Myeloid diff,GFP autofluor
COC(=O)[C@@H](NC(=O)NCc1cccs1)C(C)C,n,n,n,n,n,n,x,x
Cc1cccnc1NC(=O)CCc1c[nH]c2ccccc12,n,n,n,n,n,x,x,x
NC(=O)NC(CC(=O)NCCc1ccc(S(N)(=O)=O)cc1)c1ccccc1Cl (stereo unspecified),n,n,n,n,n,n,x,x
COc1ccnc(Oc2ccc(Cl)cc2)c1C#N,n,n,n,n,n,n,x,x
CC(C)(C)N(NC(=O)Nc1ccccc1)C(=O)c1ccccc1,n,n,n,n,n,n,x,x
CC(C)OCCCNCC(O)c1ccccc1 (stereo unspecified),n,n,n,n,n,n,x,x
CCN1CCc2c(sc(NC(=O)c3ccc(S(=O)(=O)N(CC)c4ccccc4)cc3)c2C(N)=O)C1,n,n,n,n,n,+,n,15
S=C(Nc1ccc2nsnc2c1)NC1CCCCC1,n,n,n,n,n,n,x,x
Cc1nc2c3c(sc2c(=O)[nH]1)NC(=O)CC3c1ccccc1Cl (stereo unspecified),n,n,n,n,n,n,x,x
COC(=O)C1CC2=C(CCCC2=O)N(c2ccccc2)C1=O (stereo unspecified),n,n,n,x,n,n,x,x
O=C(C1=C(O)C(=O)N(CCCN2CCOCC2)C1c1ccccn1)c1cc2ccccc2o1 (stereo unspecified),n,n,n,n,n,n,n,n
CCc1nn(-c2ccccc2)c(=S)c2ccccc12,n,n,n,n,n,n,x,x
O=S(=O)(NCc1ccccc1Cl)c1ccc(-n2cnnn2)cc1,n,n,n,n,n,n,x,x
CN=c1sc2ccccc2n1CC(O)c1ccccc1 (stereo unspecified),n,n,n,n,n,n,x,x
O=C(N/N=C/c1ccc[nH]1)c1ccc(COc2cccc3cccnc23)cc1,n,n,n,n,n,+,n,n
Cc1ccc(C(c2ccc(C)c(C)c2)C(O)C2OC(=O)C(O)C2O)cc1C (stereo unspecified),n,x,n,x,n,n,x,x
CCc1nc(SCC(=O)c2c[nH]c3ccccc23)n[nH]1,n,n,n,n,n,n,n,n
C#CC[N+]1(CC#Cc2ccccc2)CCCCC1,n,n,n,n,n,n,x,x
CCOC(=O)c1ccc(NC(=O)CN2CCc3ccccc3C2)cc1,n,n,38.2,n,n,n,n,n
CCOc1ccc(-n2c(COc3ccc(C)cc3)nnc2SCC(N)=O)cc1,n,n,n,x,n,n,n,n
CCC(C)C(=O)Nc1ccc(OC)cc1[N+](=O)[O-] (stereo unspecified),n,n,n,n,n,n,x,x
COc1ccc(OC)c(S(=O)(=O)N2CCN(CC(O)COc3ccc(C#N)cc3)CC2)c1 (stereo unspecified),n,n,n,n,n,n,x,x
Cn1nc(C(=O)OCC(=O)NC2CCS(=O)(=O)C2)c2ccccc2c1=O (stereo unspecified),n,n,n,n,n,n,x,x

# Source: PubChem (several laboratories)
